Measured values: ChEMBL document CHEMBL4428090, “Modeling, Synthesis, and Biological Evaluation of Potential Retinoid X Receptor (RXR)-Selective Agonists: Analogues of 4-[1-(3,5,5,8,8-Pentamethyl-5,6,7,8-tetrahydro-2-naphthyl)ethynyl]benzoic Acid (Bexarotene) and 6-(Ethyl(5,5,8,8-tetrahydronaphthalen-2-yl)amino)nicotinic Acid (NEt-TMN)” (J Med Chem, 2016)
The source made the active and inactive calls. The calls are words filed in the database; no cut-off is given here.

target: T1, Retinoid X receptor (Homo sapiens) (UniProt P28702+P48443+P19793); test: Agonist activity at human RXR binding domain and activation domain expressed in human HCT116 cells assessed as rexinoid activity at 25 nM incubated for 24 hrs by luciferase reporter gene based mammalian two-hybrid assay relative to bexarotene; format: cell-based; settings: not given
Procedure, shortened: (§1)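 HCT-116 cells plated overnight (80,000/well, DMEM with 10% FBS), co-transfected for 24 h with human RXR binding-domain (bait) and activation-domain (prey) vectors, pFR-Luc Gal4 reporter and renilla control. Treated 24 h at 25, 100 or 1000 nM final; vehicle ethanol or DMSO 0.1%. Dual-luciferase read-out. Three independent assays in triplicate; bexarotene set to 100%.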

| Activity [%] | fold change (FC) | SMILES |
| --- | --- | --- |
| 3.4 | – | CCN(c1cnc(C(=O)O)cn1)c1cc2c(cc1C)C(C)(C)CCC2(C)C |
| – | 2 | CCN(c1ccc2c(c1)C(C)(C)CCC2(C)C)c1ncc(C(=O)O)cn1 |

target: T2, Retinoic acid receptor RXR-alpha/oxysterols receptor LXR-alpha (Homo sapiens, UniProt P19793+Q13133); test: Agonist activity at human RXRalpha/LXRalpha expressed in human HCT116 cells assessed as reduction in SREBP-mediated transcription activity at 100 nM incubated for 24 hrs by luciferase reporter gene assay relative to bexarotene; format: cell-based; set-up: scale not given: the % may be the effect or the level left; settings: 0.1 µM
T2 sequence (P19793 whole entry): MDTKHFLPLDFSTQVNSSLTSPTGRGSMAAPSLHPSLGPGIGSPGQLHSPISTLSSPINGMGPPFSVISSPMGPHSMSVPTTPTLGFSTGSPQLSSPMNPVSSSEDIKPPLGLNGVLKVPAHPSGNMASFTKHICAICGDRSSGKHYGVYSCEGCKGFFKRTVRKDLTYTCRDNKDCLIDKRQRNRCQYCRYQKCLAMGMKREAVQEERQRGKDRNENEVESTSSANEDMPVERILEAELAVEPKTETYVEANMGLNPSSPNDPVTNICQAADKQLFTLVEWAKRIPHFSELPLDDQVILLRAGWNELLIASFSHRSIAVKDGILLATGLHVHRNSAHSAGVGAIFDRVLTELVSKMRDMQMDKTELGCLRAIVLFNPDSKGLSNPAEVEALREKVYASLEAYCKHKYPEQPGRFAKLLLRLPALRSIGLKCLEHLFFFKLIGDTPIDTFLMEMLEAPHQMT
T2 sequence (Q13133 whole entry): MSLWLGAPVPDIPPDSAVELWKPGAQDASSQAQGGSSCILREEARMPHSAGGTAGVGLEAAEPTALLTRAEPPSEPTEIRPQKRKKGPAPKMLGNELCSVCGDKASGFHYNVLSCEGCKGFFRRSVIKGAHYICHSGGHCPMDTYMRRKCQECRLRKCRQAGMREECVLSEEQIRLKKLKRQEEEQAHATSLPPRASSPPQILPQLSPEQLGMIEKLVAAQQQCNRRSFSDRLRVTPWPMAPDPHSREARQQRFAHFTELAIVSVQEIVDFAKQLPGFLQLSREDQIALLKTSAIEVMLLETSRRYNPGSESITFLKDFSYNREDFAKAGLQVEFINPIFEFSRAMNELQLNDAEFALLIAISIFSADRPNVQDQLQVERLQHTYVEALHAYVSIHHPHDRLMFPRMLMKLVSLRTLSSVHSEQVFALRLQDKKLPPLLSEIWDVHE
Procedure, shortened: (§2)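 HCT116 cells co-transfected for 24 h with 100 ng pBP1c(6500)-Luc (about 6500 bp murine SREBP-1c promoter), 10 ng human LXRα and 20 ng renilla. Treated 24 h with compound at 100 nM, alone or with 100 nM TO901317. Luciferase output. Three independent assays in triplicate; bexarotene = 100%.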

| Activity | SMILES |
| --- | --- |
| 54 to 79% | CCN(c1cnc(C(=O)O)cn1)c1cc2c(cc1C)C(C)(C)CCC2(C)C |
| Active | CCN(c1ccc2c(c1)C(C)(C)CCC2(C)C)c1ncc(C(=O)O)cn1 |

species on record: Homo sapiens; test: Selectivity index, ratio of agonist activity at human RARalpha expressed in HEK293 cells assessed as increase in RARE-mediated transcription relative to bexarotene to agonist activity at human RXRalpha expressed in human HCT116 cells assessed as increase in RXRE-mediated transcription relative to bexarotene; format: cell-based; settings: not given
Procedure, shortened: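 HEK293 cells (60,000/well) transfected for 24 h with 250 ng pTK-DR5(X2)-Luc, 25 ng human RARα and 20 ng renilla. Treated 24 h at 100 nM; activity expressed as a percentage of all-trans-retinoic acid. This RARE activity is divided by 100 nM RXRE activity, with the bexarotene ratio set to 1.0.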

| SMILES | Ratio |
| --- | --- |
| CCN(c1cnc(C(=O)O)cn1)c1cc2c(cc1C)C(C)(C)CCC2(C)C | > 0.5 |

tested on: not listed separately; test: Lipid risk index, ratio of agonist activity at human RXRalpha/LXRalpha expressed in human HCT116 cells assessed as reduction in SREBP-mediated transcription activity to agonist activity at human RXRalpha expressed in human HCT116 cells assessed as increase in RXRE-mediated transcription; settings: not given
Procedure, shortened: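 Lipid risk index: SREBP-promoter luciferase activity (HCT116, LXRα-transfected, 100 nM compound with or without 100 nM TO901317, 24 h) divided by RXRE activity at 100 nM. The SREBP:RXRE ratio for bexarotene is set to 1.0.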

| SMILES | Ratio |
| --- | --- |
| CCN(c1ccc2c(c1)C(C)(C)CCC2(C)C)c1ncc(C(=O)O)cn1 | 0.49 - 0.51 |

target: T1, Retinoid X receptor (Homo sapiens); test: Agonist activity at human RXR binding domain and activation domain expressed in human HCT116 cells assessed as rexinoid activity at 1000 nM incubated for 24 hrs by luciferase reporter gene based mammalian two-hybrid assay relative to bexarotene; format: cell-based; settings: not given; procedure, shortened: as §1

| Activity [%] | SMILES |
| --- | --- |
| 35 to 58 | CCN(c1ccc2c(c1)C(C)(C)CCC2(C)C)c1ncc(C(=O)O)cn1 |

target: T3, Retinoic acid receptor RXR-alpha (Homo sapiens) (UniProt P19793); test: Agonist activity at human RXRalpha expressed in human HCT116 cells assessed as increase in RXRE-mediated transcription at 100 nM incubated for 24 hrs by RXRE luciferase reporter gene assay relative to bexarotene; format: cell-based; settings: not given
T3 sequence (whole entry): T2 sequence (P19793 whole entry)
Procedure, shortened: (§3)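 HCT-116 cells (80,000/well) co-transfected for 24 h with 250 ng RXRE-luciferase reporter (DR1 element from the rat cellular retinol binding protein II gene), 25 ng pSG5-human RXRα and 20 ng renilla. Dosed 24 h at 25, 100 or 1000 nM final; ethanol or DMSO vehicle 0.1%. Dual-luciferase read-out. Three independent assays in triplicate; bexarotene = 100%.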

| Activity [%] | SMILES |
| --- | --- |
| 68 to 89 | CCN(c1ccc2c(c1)C(C)(C)CCC2(C)C)c1ncc(C(=O)O)cn1 |

target: T1, Retinoid X receptor (Homo sapiens); test: Agonist activity at human RXR binding domain and activation domain expressed in human HCT116 cells assessed as rexinoid activity at 100 nM incubated for 24 hrs by luciferase reporter gene based mammalian two-hybrid assay relative to bexarotene; format: cell-based; settings: not given; procedure, shortened: as §1

| Activity [%] | SMILES |
| --- | --- |
| 135 to 146 | CCN(c1ccc2c(c1)C(C)(C)CCC2(C)C)c1ncc(C(=O)O)cn1 |

same assay, conditions: in the assay text read “relative to activity at 25 nM” for “relative to bexarotene”

| fold change (FC) | SMILES |
| --- | --- |
| 5 to 16 | CCN(c1cnc(C(=O)O)cn1)c1cc2c(cc1C)C(C)(C)CCC2(C)C |

target: T3, Retinoic acid receptor RXR-alpha (Homo sapiens); test: Agonist activity at human RXRalpha expressed in human HCT116 cells assessed as increase in RXRE-mediated transcription incubated for 24 hrs by RXRE luciferase reporter gene assay; format: cell-based; settings: not given

| Activity | SMILES |
| --- | --- |
| inactive | CCN(c1cnc(C(=O)O)cn1)c1cc2c(cc1C)C(C)(C)CCC2(C)C |

tested on: HuT78; test: Growth inhibition of human HUT78 cells at 200 nM incubated for 72 hrs by MTS assay relative to bexarotene; format: functional; settings: HuT78, 72 h, read-out: GI
Procedure, shortened: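 Hut78 cells in RPMI with 10% FBS at 37°C, 5% CO2. Plated 7,500 cells/well and immediately dosed at 200 nM for 72 h. MTS read at A490; percent inhibition with media control set to 0.0, compared with bexarotene set to 100%. Mean of three independent experiments.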

| SMILES | inhibition of growth at 0.2 µM [%] |
| --- | --- |
| CCN(c1cnc(C(=O)O)cn1)c1cc2c(cc1C)C(C)(C)CCC2(C)C | 35 to 51 |
| CCN(c1ccc2c(c1)C(C)(C)CCC2(C)C)c1ncc(C(=O)O)cn1 | > 85 |

target: T4, Retinoid X receptor (Homo sapiens, UniProt P28702+P48443+P19793); test: Agonist activity at human RXR binding domain and activation domain expressed in human HCT116 cells assessed as rexinoid activity incubated for 24 hrs by luciferase reporter gene based mammalian two-hybrid assay; format: cell-based; settings: not given
T4 sequence (P28702 whole entry): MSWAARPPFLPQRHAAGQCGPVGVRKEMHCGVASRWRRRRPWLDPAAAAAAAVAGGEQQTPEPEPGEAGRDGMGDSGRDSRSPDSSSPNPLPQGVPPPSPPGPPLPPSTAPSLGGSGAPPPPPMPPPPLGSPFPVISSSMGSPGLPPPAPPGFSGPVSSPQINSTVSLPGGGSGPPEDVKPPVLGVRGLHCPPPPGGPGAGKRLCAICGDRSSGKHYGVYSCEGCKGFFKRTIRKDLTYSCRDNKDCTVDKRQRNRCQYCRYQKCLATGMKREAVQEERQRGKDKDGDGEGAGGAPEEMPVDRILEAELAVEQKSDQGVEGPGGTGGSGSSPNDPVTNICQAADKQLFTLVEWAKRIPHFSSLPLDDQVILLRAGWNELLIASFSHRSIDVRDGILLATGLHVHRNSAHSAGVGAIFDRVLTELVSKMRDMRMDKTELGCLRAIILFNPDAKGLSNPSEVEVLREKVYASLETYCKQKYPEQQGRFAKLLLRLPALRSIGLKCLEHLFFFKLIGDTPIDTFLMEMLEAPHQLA
T4 sequence (P48443 whole entry): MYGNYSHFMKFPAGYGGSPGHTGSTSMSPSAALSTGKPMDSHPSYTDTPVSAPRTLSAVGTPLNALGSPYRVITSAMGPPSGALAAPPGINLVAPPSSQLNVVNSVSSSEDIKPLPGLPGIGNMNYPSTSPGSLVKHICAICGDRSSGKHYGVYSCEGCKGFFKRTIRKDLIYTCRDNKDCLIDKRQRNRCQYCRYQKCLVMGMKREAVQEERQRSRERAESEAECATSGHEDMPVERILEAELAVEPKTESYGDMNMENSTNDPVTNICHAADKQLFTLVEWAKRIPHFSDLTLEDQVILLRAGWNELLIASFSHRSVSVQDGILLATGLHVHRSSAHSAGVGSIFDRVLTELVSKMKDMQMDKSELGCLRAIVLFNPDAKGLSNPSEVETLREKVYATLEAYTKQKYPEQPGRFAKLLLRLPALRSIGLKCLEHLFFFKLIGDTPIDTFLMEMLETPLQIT
T4 sequence (P19793 whole entry): T2 sequence (P19793 whole entry)

| EC50 [nM] | SMILES |
| --- | --- |
| 295.5 | CCN(c1cnc(C(=O)O)cn1)c1cc2c(cc1C)C(C)(C)CCC2(C)C |
| 40.9 | CCN(c1ccc2c(c1)C(C)(C)CCC2(C)C)c1ncc(C(=O)O)cn1 |

target: T3, Retinoic acid receptor RXR-alpha (Homo sapiens); test: Agonist activity at human RXRalpha expressed in human HCT116 cells assessed as increase in RXRE-mediated transcription at 25 nM incubated for 24 hrs by RXRE luciferase reporter gene assay relative to bexarotene; format: cell-based; settings: not given; procedure, shortened: as §3

| Activity [%] | SMILES |
| --- | --- |
| 27 to 66 | CCN(c1ccc2c(c1)C(C)(C)CCC2(C)C)c1ncc(C(=O)O)cn1 |

target: T3, Retinoic acid receptor RXR-alpha (Homo sapiens); test: Agonist activity at human RXRalpha expressed in human HCT116 cells assessed as increase in RXRE-mediated transcription at 1000 nM incubated for 24 hrs by RXRE luciferase reporter gene assay relative to bexarotene; format: cell-based; settings: not given; procedure, shortened: as §3

| Activity | SMILES |
| --- | --- |
| Active | CCN(c1cnc(C(=O)O)cn1)c1cc2c(cc1C)C(C)(C)CCC2(C)C |
| 20 to 43% | CCN(c1ccc2c(c1)C(C)(C)CCC2(C)C)c1ncc(C(=O)O)cn1 |

tested on: not listed separately; test: Mutagenicity in Saccharomyces cerevisiae D7 assessed as induction of mutagenesis by measuring forward and reverse mutations up to 0.1 mg/mL; format: toxicity; settings: not given

| SMILES | Activity |
| --- | --- |
| CCN(c1cnc(C(=O)O)cn1)c1cc2c(cc1C)C(C)(C)CCC2(C)C | Non-Toxic |
| CCN(c1ccc2c(c1)C(C)(C)CCC2(C)C)c1ncc(C(=O)O)cn1 | Non-Toxic |

target: T2, Retinoic acid receptor RXR-alpha/oxysterols receptor LXR-alpha; test: Agonist activity at human RXRalpha/LXRalpha expressed in human HCT116 cells assessed as reduction in SREBP-mediated transcription activity at 100 nM incubated for 24 hrs by luciferase reporter gene assay in presence of 100 nM LXR agonist TO901317 relative to bexarotene; format: cell-based; set-up: scale not given: the % may be the effect or the level left; settings: 0.1 µM; procedure, shortened: as §2

| Activity [%] | SMILES |
| --- | --- |
| 29 | CCN(c1cnc(C(=O)O)cn1)c1cc2c(cc1C)C(C)(C)CCC2(C)C |
| 13 to 17 | CCN(c1ccc2c(c1)C(C)(C)CCC2(C)C)c1ncc(C(=O)O)cn1 |
